FGF22 binding: binders of human FGF22 protein, primary screen, FGF22 synaptogenesis inhibitor project, biophysical, thermal shift, single point | recombinant FGF22 thermal shift, SYPRO orange fluorescence; percent of sucrose octasulfate shift, DMSO zero | activity (Tm shift, normalised), % at 9.99 µM | 1.5% of 340,000 active;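 active = mean Tm shift, scaled 0 neutral to 100 positive control, at about 1.3% or above, every replicate too, limit read from the data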
Target sequence (Q9HCT0 whole entry, looked up): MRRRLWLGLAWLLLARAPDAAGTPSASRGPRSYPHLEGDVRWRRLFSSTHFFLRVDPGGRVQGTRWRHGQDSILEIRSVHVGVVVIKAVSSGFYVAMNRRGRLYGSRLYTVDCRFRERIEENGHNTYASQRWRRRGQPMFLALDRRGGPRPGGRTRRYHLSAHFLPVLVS
rRNA inh HTS: reduced GFP signal of wild-type E. coli, primary screen, bacterial rRNA inhibitor project, GFP/RFP fluorescence, OD600, single point. 1.6% of 350,000 active. GFP signal change (wild-type ribosome), % (concentration not given with the values). E. coli WT GFP vs humanized-ribosome RFP mutants, 24 h; stronger effect = lower value; DMSO median 0, no signal -100;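 active = significant combined selectivity score with lowered wild-type GFP, culture density cut under 30%, mutant RFP and density less affected; inactive = any of these conditions unmet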
PGC1a acetyl inh: inhibitors of PGC1a acetylation signal, primary screen, cell-based, U2OS, AlphaScreen, inhibitor mode; AlphaScreen anti-acetyl-lysine; with virally co-expressed GCN5 acetyltransferase; inhibition, % at 15.6 µM; 0.17% of 350,000 active;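 active = every replicate shows inhibition of at least 40%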;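 also: 0% = neutral control wells and 100% = positive control wells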
Vif imaging: HIV Vif self-association inhibitors, primary screen, imaging, HEK293T, single point; HEK293T cells, Vif self-association by quenched fluorescence, 24 h; inhibition, % at 7.49 µM; 0.35% of 340,000 active; AID 602346, 2012; in the data active = inhibition above about 50%, passing the limit was not always enough
Cneo AK release: Cryptococcus neoformans cell lysis inducers, primary screen, AK release luminescence, single concentration. C. neoformans lysis, adenylate kinase release luminescence, 4 h; normalised: neutral wells 0, clomiphene wells 100. lysis activity, % at 15 µM. 0.2% of 360,000 active;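 active = mean lysis activity across replicates of at least 80%, whatever share of replicates individually reach that level; inactive = mean lysis activity below 80%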
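Material: C. neoformans cells | Amount: Yeast cell density of 5 × 10^6 cells/mL | Medium: Fresh YPD growth medium | Dosing: Single dose | Times: Static 4 h at 37 °C with compound, 1 h detection | Detection: AK luminescence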
PglD inh: C. jejuni PglD acetyltransferase inhibitors, primary screen, biochemical, DTNB colorimetric, single point | UDP-N-acetylbacillosamine N-acetyltransferase PglD (Campylobacter jejuni) | purified PglD enzyme, DTNB colorimetric CoA detection | inhibition, % at 12.5 µM | 0.098% of 360,000 active | AID 602405, 2012; in the data active = inhibition above about 16%, passing the limit was not always enough
The depositor's hits bear a star; / = no result shown. Hits are enriched below; roughly 2.9% of the tested compounds scored in any of these assays.

SMILES | FGF22 binding | rRNA inh HTS | PGC1a acetyl inh | Vif imaging | Cneo AK release | PglD inh
O=C(CSc1nnc(CNc2ccc(F)cc2)o1)c1ccccc1 | 0 | 6 | 10 | 62* | / | /
O=C(COc1ccc(Cl)cc1)Nc1c(-c2cccs2)nc2ccccn12 | 0 | 12 | / | 0 | / | /
O=C(C1CC1)N1[C@H](CO)[C@@H](c2ccccc2)C12CN(CCC(F)(F)F)C2 | / | 4 | / | / | / | /
Cc1ccc(NC(=O)CN2C(=O)S/C(=C\c3ccc(-c4cccc(C(=O)O)c4C)o3)C2=O)cc1C | 44* | 6 | -10 | -4 | / | /
C[C@@H]1CN([C@@H](C)CO)C(=O)c2cc(C#CCN(C)C)cnc2O[C@@H]1CN(C)C(=O)Nc1ccccc1F | 0 | 3 | 2 | / | -2 | 1
CCN(CC)C(=O)CN1C(=O)c2cccc3cccc(c23)C1=O | 43* | 1 | -8 | 16 | / | /
c1ccc(CNc2nc(N3CCN(Cc4ccccc4)CC3)nc3ccccc23)cc1 | 0 | -43* | -29 | / | 15 | -1
COc1ccccc1NC(=O)CN1CCC(c2nc3ccc(C)cc3[nH]2)CC1 | 0 | -26* | / | 18 | -2 | 4
Nc1cc(=O)[nH]n1C1CCCCC1 | 43* | 13 | 0 | 22 | 2 | 2
CCn1c(-c2cc(-c3cccc(OC)c3)nc3ccccc23)n[nH]c1=S | 0 | -44* | 0 | -20 | 14 | 5
CCN(CC)C(=O)c1sc2nc(-c3cccs3)cc(-c3cccs3)c2c1N | 0 | 2 | -13 | 83* | / | /
C/C=C/c1ccc2c(c1)[C@@H]1[C@@H](CCN1C(=O)Cc1ccncc1)[C@@H](CO)N2C | / | 2 | 9 | / | 0 | -2
COC(=O)[C@@]1(Cc2ccccc2)[C@H]2C(=O)N(C)C(=O)[C@H]2[C@H]2CN=C(SCc3ccccc3)N21 | 0 | -16* | -2 | -14 | -4 | 6
Cc1ncc(CN2CCCC(C(=O)Nc3ccc(-c4cccc(F)c4)cc3)C2)cn1 (stereo not given) | 0 | -7 | 2 | -15 | -5 | 2
C[C@@H]1CCCCO[C@@H](CN(C)CC2CCCCC2)[C@H](C)CN([C@@H](C)CO)C(=O)c2cc(NC(=O)CCC(F)(F)F)ccc2O1 | 0 | -5 | 3 | / | -13 | -2
O=S(=O)(N[C@H]1CC[C@@H](CCn2cc(-c3cccnc3)nn2)O[C@H]1CO)c1ccc(F)cc1 | 0 | 0 | 0 | / | 0 | 0
COC(=O)[C@]1(C)N[C@H](CN(C)S(=O)(=O)c2ccc(OC(F)(F)F)cc2)[C@@H]2C(=O)N(Cc3ccccc3)C(=O)[C@@H]21 | 0 | -21* | / | -3 | 4 | 5
COc1ccc(S(=O)(=O)N2CCCc3nc(C)c(C)cc32)cc1 | 0 | -15* | / | / | / | /
O=C(NCC1CC1)[C@H]1[C@H](CO)[C@H]2Cn3c(ccc(C4=CCCCC4)c3=O)[C@@H]1N2 | / | 2 | / | / | -4 | -1
O=C(CSc1cccc[n+]1[O-])Nc1cccc(Oc2ccccc2)c1 | 1 | -36 | 1 | -6 | / | /
COc1ccc(-c2cc(C(=O)N3CCCCCC3)c3ccccc3n2)c(OC)c1 | 0 | -33* | -10 | 8 | 2 | -3
C[C@@H]1CN([C@H](C)CO)C(=O)c2cc(NS(=O)(=O)c3cn(C)cn3)ccc2O[C@@H](C)CCCCO[C@@H]1CN(C)C(=O)c1ccncc1 | 0 | 4 | 0 | / | / | /
COc1ccc(/C=C/C(=O)Nc2cc(S(=O)(=O)N3CCCCC3)ccc2N2CCCCC2)cc1OC | / | / | / | -7 | 3 | -8
CC(=O)Nc1ccc(NC(=O)c2ccc(C)c(S(=O)(=O)Nc3cccc(C)c3)c2)cc1 | 0 | -27* | 4 | -23 | / | /
C[C@@H]1CN([C@@H](C)CO)S(=O)(=O)c2ccc(C3=CCCC3)cc2O[C@@H]1CN(C)C | 0 | 0 | / | / | 48 | 7

Assay outcomes (PubChem)
